Experimental data as given in ChEMBL document CHEMBL4350987, “Design, synthesis and biological evaluation of novel substituted purine isosters as EGFR kinase inhibitors, with promising pharmacokinetic profile and in vivo efficacy” (Eur J Med Chem, 2019).
Activity calls are given as the source filed them. The calls are words filed in the database; no cut-off is given here.

Test system: A549
Experiment: Antiproliferative activity against human A549 cells overexpressing EGFR assessed as reduction in cell viability at 1 to 60 uM incubated for 72 hrs by MTT assay
Assay type: functional, cell-based

For `Fc1cccc(COc2ccc(Nc3nccc4[nH]c(-c5ccco5)nc34)cc2Cl)c1`, which inhibition is on record?
Its inhibition is “inactive”.

Which inhibition does the source give for `Fc1cccc(COc2ccc(Nc3ncnc4[nH]c(-c5ccco5)nc34)cc2Cl)c1` here?
The inhibition was “Active”.

Molecular target: Receptor tyrosine-protein kinase erbB-2 (Homo sapiens) (UniProt P04626)
Experiment: Inhibition of human recombinant GST-tagged HER2 (catalytic domain 676 to end residues) autophosphorylation expressed in baculovirus infected Sf9 cells using poly( Glu, Tyr) 4:1 as substrate at 10 uM incubated for 60 mins by ELISA relative to control
How it was run: (§1)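 Wells coated with poly-Glu,Tyr (4:1), 20 µg/well overnight at 4 °C, then blocked with 5% BSA. GST-HER2 added at 200 ng/mL final in HEPES/NaCl/NaVO₄/BSA buffer. Reaction started with ATP spanning Km plus 10 mM MnCl₂ final, run 60 min at 37 °C, stopped with EDTA. Phosphotyrosine detected with HRP anti-pTyr and ABTS at 405 nm; triplicate.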

Receptor tyrosine-protein kinase erbB-2 (Homo sapiens), sequence (P04626 whole entry, the tested form may be a part): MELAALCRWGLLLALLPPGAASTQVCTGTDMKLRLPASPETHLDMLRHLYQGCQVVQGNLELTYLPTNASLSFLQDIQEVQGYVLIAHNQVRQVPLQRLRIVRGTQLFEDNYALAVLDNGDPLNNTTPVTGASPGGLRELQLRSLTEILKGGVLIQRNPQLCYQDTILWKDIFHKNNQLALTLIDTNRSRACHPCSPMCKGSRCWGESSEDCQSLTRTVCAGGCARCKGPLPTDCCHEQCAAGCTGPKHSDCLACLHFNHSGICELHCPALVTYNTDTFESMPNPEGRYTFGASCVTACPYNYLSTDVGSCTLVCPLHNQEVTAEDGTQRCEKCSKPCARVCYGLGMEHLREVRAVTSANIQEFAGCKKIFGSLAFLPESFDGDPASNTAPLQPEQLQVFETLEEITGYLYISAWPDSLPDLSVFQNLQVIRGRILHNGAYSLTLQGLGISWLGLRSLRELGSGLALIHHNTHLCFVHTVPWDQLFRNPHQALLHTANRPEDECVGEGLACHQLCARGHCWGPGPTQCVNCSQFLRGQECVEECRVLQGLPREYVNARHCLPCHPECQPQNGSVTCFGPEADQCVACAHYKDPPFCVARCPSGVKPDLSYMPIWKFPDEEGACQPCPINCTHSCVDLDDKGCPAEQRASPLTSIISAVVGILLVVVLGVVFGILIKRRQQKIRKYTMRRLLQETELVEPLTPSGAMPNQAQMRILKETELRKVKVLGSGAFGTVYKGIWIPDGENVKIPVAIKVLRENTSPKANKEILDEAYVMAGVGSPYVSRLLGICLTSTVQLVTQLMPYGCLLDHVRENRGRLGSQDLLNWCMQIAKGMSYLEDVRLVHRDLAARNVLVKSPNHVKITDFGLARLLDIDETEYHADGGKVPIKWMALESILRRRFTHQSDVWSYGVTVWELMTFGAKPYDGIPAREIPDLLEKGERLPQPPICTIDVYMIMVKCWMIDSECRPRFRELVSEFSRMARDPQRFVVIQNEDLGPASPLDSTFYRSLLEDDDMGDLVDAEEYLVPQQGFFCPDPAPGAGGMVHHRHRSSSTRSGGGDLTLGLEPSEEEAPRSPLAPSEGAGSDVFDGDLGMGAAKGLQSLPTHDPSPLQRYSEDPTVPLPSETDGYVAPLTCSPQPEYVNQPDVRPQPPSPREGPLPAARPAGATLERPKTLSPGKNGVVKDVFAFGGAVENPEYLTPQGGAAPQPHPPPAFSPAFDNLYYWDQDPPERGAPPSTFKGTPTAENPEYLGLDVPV

Which inhibition does the source give for `CS(=O)(=O)CCNCc1ccc(-c2nc3c(Nc4ccc(OCc5cccc(F)c5)c(Cl)c4)nccc3[nH]2)o1` here?
The inhibition was 34%.

`Fc1cccc(COc2ccc(Nc3nccc4[nH]c(-c5ccco5)nc34)cc2Cl)c1` was tested. Which inhibition did it give?
Its inhibition is 86%.

`Fc1cccc(COc2ccc(Nc3ncc(F)c4[nH]c(-c5ccco5)nc34)cc2Cl)c1` was tested. Which inhibition did it give?
The inhibition was 79%.

`Fc1cccc(COc2ccc(Nc3ncnc4[nH]c(-c5ccco5)nc34)cc2Cl)c1` was tested. Which inhibition did it give?
The inhibition was 86%.

How did the inhibition turn out when `CS(=O)(=O)CCNCc1ccc(-c2nc3c(Nc4ccc(OCc5cccc(F)c5)c(Cl)c4)ncc(F)c3[nH]2)o1` was run?
Its inhibition is 13%.

Molecular target: Receptor tyrosine-protein kinase erbB-2 (Homo sapiens) (UniProt P04626)
Experiment: Inhibition of human recombinant GST-tagged HER2 (catalytic domain 676 to end residues) autophosphorylation expressed in baculovirus infected Sf9 cells using poly( Glu, Tyr) 4:1 as substrate at 1 uM incubated for 60 mins by ELISA relative to control
How it was run: as §1

With `CS(=O)(=O)CCNCc1ccc(-c2nc3c(Nc4ccc(OCc5cccc(F)c5)c(Cl)c4)nccc3[nH]2)o1` as the molecule, how does the inhibition read?
The inhibition was 25%.

For `Fc1cccc(COc2ccc(Nc3nccc4[nH]c(-c5ccco5)nc34)cc2Cl)c1`, which inhibition is on record?
Its inhibition is 82%.

`Fc1cccc(COc2ccc(Nc3ncc(F)c4[nH]c(-c5ccco5)nc34)cc2Cl)c1` was tested. Which inhibition did it give?
Its inhibition is 10%.

Which inhibition does the source give for `Fc1cccc(COc2ccc(Nc3ncnc4[nH]c(-c5ccco5)nc34)cc2Cl)c1` here?
Its inhibition is 51%.

How did the inhibition turn out when `CS(=O)(=O)CCNCc1ccc(-c2nc3c(Nc4ccc(OCc5cccc(F)c5)c(Cl)c4)ncc(F)c3[nH]2)o1` was run?
The inhibition was 0%.

Molecular target: Receptor tyrosine-protein kinase erbB-2 (Homo sapiens) (UniProt P04626)
Experiment: Inhibition of HER2 autophosphorylation in human HCC1954 cells overexpressing HER2 at 0.02 to 2 uM incubated for 1 hr by Western blot analysis
Assay type: cell-based
How it was run: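 HCC-1954 cells at 60-70% confluence exposed to 0.02 and 2 μM compound for 1 h, then lysed in RIPA with protease inhibitors. About 10 µg protein separated by SDS-PAGE and blotted to PVDF. Phospho- and total HER2 antibodies at 1:1000, HRP secondaries, ECL read-out; β-actin used for normalization.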

Which inhibition does the source give for `CS(=O)(=O)CCNCc1ccc(-c2nc3c(Nc4ccc(OCc5cccc(F)c5)c(Cl)c4)nccc3[nH]2)o1` here?
Its inhibition is “Active”.

How did the inhibition turn out when `Fc1cccc(COc2ccc(Nc3ncnc4[nH]c(-c5ccco5)nc34)cc2Cl)c1` was run?
Its inhibition is “Active”.

`CS(=O)(=O)CCNCc1ccc(-c2nc3c(Nc4ccc(OCc5cccc(F)c5)c(Cl)c4)ncc(F)c3[nH]2)o1` was tested. Which inhibition did it give?
Its inhibition is “Active”.

Test system: HCC1954
Experiment: Antiproliferative activity against human HCC1954 cells overexpressing HER2 assessed as reduction in cell viability at 1 to 60 uM incubated for 72 hrs by MTT assay
Assay type: functional, cell-based

How did the inhibition turn out when `Fc1cccc(COc2ccc(Nc3nccc4[nH]c(-c5ccco5)nc34)cc2Cl)c1` was run?
Its inhibition is “inactive”.

`Fc1cccc(COc2ccc(Nc3ncnc4[nH]c(-c5ccco5)nc34)cc2Cl)c1` was tested. Which inhibition did it give?
Its inhibition is “Active”.

Molecular target: Epidermal growth factor receptor (Homo sapiens) (UniProt P00533)
Experiment: Inhibition of EGFR autophosphorylation in human A549 cells overexpressing EGFR at 1 to 10 uM treated with compound for 10 mins prior to EGF stimulation for 10 mins by Western blot analysis
Assay type: cell-based
How it was run: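 A549 cells grown to 60-70% confluence, then serum-starved 24 h. Exposed to compound for 10 min, then stimulated with 100 ng/mL EGF for 10 min at 37 °C and lysed in RIPA with protease inhibitors. About 10 µg protein run on SDS-PAGE, blotted to PVDF. Phospho- and total EGFR probed at 1:1000, HRP secondaries, ECL detection; β-actin for normalization.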

Epidermal growth factor receptor (Homo sapiens), sequence (P00533 whole entry): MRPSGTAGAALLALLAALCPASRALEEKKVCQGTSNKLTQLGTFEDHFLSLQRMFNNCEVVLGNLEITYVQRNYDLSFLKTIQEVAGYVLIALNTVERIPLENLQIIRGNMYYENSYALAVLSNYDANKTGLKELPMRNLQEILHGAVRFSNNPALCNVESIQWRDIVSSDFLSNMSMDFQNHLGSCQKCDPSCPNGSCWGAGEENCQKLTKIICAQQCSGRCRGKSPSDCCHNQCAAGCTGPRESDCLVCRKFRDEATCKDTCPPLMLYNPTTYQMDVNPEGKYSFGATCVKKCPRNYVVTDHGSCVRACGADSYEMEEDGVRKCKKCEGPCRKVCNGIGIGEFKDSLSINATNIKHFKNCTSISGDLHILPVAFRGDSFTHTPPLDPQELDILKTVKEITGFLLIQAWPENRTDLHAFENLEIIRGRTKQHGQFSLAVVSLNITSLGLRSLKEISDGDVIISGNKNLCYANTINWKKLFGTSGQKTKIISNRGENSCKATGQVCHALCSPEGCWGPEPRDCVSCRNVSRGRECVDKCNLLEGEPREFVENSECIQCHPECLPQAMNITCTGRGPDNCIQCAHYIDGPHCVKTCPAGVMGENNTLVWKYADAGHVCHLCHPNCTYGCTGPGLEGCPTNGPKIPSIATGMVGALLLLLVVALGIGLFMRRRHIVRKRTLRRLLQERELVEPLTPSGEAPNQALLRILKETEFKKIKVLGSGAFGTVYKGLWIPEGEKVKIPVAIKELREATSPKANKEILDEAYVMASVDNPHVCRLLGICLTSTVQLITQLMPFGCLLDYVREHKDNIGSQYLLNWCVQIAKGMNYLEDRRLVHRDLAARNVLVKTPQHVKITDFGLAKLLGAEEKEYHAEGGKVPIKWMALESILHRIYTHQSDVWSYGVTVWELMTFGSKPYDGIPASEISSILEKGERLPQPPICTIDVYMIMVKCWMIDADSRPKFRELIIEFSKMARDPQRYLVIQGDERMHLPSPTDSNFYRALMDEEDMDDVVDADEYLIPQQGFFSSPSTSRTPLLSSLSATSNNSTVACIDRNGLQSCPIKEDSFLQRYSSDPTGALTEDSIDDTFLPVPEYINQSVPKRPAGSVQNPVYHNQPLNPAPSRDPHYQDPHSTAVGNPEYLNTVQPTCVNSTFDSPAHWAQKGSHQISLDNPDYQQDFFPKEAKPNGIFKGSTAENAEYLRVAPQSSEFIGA

How did the inhibition turn out when `CS(=O)(=O)CCNCc1ccc(-c2nc3c(Nc4ccc(OCc5cccc(F)c5)c(Cl)c4)nccc3[nH]2)o1` was run?
Its inhibition is “Active”.
